From ChEMBL document CHEMBL1131326, “Design, synthesis, and antiviral evaluations of 1-(substituted benzyl)-2-substituted-5,6-dichlorobenzimidazoles as nonnucleoside analogues of 2,5,6-trichloro-1-(beta-D-ribofuranosyl)benzimidazole” (J Med Chem, 1998) come the findings set out here.

One assay concerns KB. Description: Inhibition of KB cell growth determined by quadruplicate assays. Format: functional, cell-based. The conditions noted are these: Homo sapiens. A digest of the protocol: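 KB cells seeded at 3000-5000/well, overnight at 37 °C, then compound in quadruplicate at six to eight concentrations for 48 h (about two doublings) in CO₂. Cells fixed in 95% ethanol, stained with 0.1% crystal violet, dye eluted with acidified ethanol and read at 570 nm; IC50 by regression vs log concentration.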

The next assay deals with CEM-SS. Description: Cytotoxicity against CEM-SS cells in terms of incorporation of [3H]dThd. It counts as functional, cell-based. The note with it: Homo sapiens. The procedure, abridged: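 DNA synthesis in CEM-SS cells measured as uptake of [³H]dThd into total acid-precipitable material; results averaged from duplicate experiments.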
Assay [1] concerns Human immunodeficiency virus 1. Description: Activity against HIV-1 by syncytial plaque assay performed in duplicate using CEM-SS cells. It counts as functional, organism-based. The note with it: Human immunodeficiency virus 1, CEM-SS. The procedure, abridged:
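Syncytial plaque assay: poly-L-lysine-adherent CEM-SS cells infected with HIV-1 strain IIIB with or without compound at selected concentrations; syncytial plaques counted at 30-fold magnification 7 days postinfection; duplicate. IC50 from linear regression of percent inhibition against log concentration.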

For a further assay, the system named is Human betaherpesvirus 5. Nature of the assay: Antiviral activity against human cytomegalovirus (HCMV) by plaque reduction assay. Format: functional, organism-based. A digest of the protocol: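 HFF monolayers infected with about 100 pfu/cm² of HCMV Towne (isolate Po); after adsorption, compound in growth medium added to duplicate wells at four to eight concentrations.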
On the technique in general: Plaques are areas of infected cells; plaque reduction assays count them against a control.

The subject of the next assay is Human alphaherpesvirus 1. Nature of the assay: Antiviral activity against herpes simplex virus type-1 (HSV-1). Format: functional, organism-based. A digest of the protocol: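 BSC-1 cells (10 000/well, MEM(E) + 10% calf serum) incubated overnight, then given drug in quadruplicate plus HSV-1 KOS at 100 pfu/well; 3 days at 37 °C. ELISA with HRP-conjugated rabbit anti-HSV-1 antibody, TMB substrate, stopped with H₂SO₄, absorbance at 450 and 570 nm; IC50 by regression of % absorbance reduction vs log concentration.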

The test system of the next assay is HFF. Nature of the assay: Visual cytotoxicity scored on HFF cells at a time of HCMV plaque enumeration. Format: functional, cell-based. The note with it: Homo sapiens. A digest of the protocol:
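Cytotoxicity in stationary HFF cells scored by microscopic inspection of cells not affected by virus, at time of HCMV plaque enumeration, in the plaque-assay plates.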

In general, IC50 refers to the concentration needed to halve the response being measured. Read a high IC50 as lower potency. Consider `OC[C@H]1O[C@H](n2c(Br)nc3cc(Cl)c(Cl)cc32)[C@@H](O)[C@H]1O`, for which the IC50 with KB was above 100 µM.

On to `Nc1nc2cc(Cl)c(Cl)cc2n1Cc1ccc([N+](=O)[O-])cc1`, for which the IC50 in the assay with CEM-SS was 32 µM; in assay [1], 21 µM; in the assay on Human betaherpesvirus 5 it was above 100 µM; in the assay on Human alphaherpesvirus 1, above 100 µM; in the assay on HFF it was above 100 µM; in the assay on KB it was 35 µM.

On to `Clc1ccc(Cn2c(Br)nc3cc(Cl)c(Cl)cc32)cc1`, for which the 50% inhibitory concentration (IC50) (in the assay on CEM-SS; in assay [1]; in the assay on Human betaherpesvirus 5; in the assay with Human alphaherpesvirus 1; with HFF; in the assay with KB) was above 100 µM in each case.

As for `CC(C)(C)c1ccc(Cn2c(Br)nc3cc(Cl)c(Cl)cc32)cc1`, the IC50 in the assay on CEM-SS is above 100 µM; in assay [1], 100 µM; in the assay with Human betaherpesvirus 5, above 100 µM; with HFF it was above 100 µM.

With `FC(F)(F)c1cccc(Cn2c(Br)nc3cc(Cl)c(Cl)cc32)c1`, the IC50 is above 100 µM in the assay with CEM-SS, 12 µM in assay [1], above 100 µM in the assay on Human betaherpesvirus 5 and above 100 µM with HFF.

Regarding `Nc1nc2cc(Cl)c(Cl)cc2n1Cc1ccc(F)cc1`, the IC50 was 30 µM in the assay on CEM-SS; 32 µM in assay [1]; 12 µM in the assay with Human betaherpesvirus 5; 70 µM in the assay on Human alphaherpesvirus 1; 37 µM with HFF; 70 µM in the assay with KB.

Consider `O=[N+]([O-])c1cccc(Cn2c(Cl)nc3cc(Cl)c(Cl)cc32)c1`, for which the IC50 with CEM-SS is above 100 µM; in assay [1], 20 µM; in the assay on Human betaherpesvirus 5, above 100 µM; in the assay on Human alphaherpesvirus 1, above 100 µM; in the assay with HFF it was above 100 µM; with KB, 239 µM.

Turning to `Nc1nc2cc(Cl)c(Cl)cc2n1Cc1cc(C(F)(F)F)cc(C(F)(F)F)c1`, the IC50 is 34 µM with CEM-SS; above 6 µM in assay [1]; 32 µM in the assay with Human betaherpesvirus 5; 60 µM in the assay with Human alphaherpesvirus 1; 32 µM in the assay on HFF.

For `Nc1nc2cc(Cl)c(Cl)cc2n1Cc1cccc(C(F)(F)F)c1`, the IC50 is 17 µM in the assay on CEM-SS; above 10 µM in assay [1]; 32 µM in the assay on Human betaherpesvirus 5; 60 µM in the assay with Human alphaherpesvirus 1; 32 µM in the assay with HFF; 45 µM in the assay on KB.

As for `CC(C)(C)c1ccc(Cn2c(N)nc3cc(Cl)c(Cl)cc32)cc1`, the 50% inhibitory concentration (IC50) came out at 27 µM in the assay with CEM-SS; 10 µM in assay [1]; 22 µM in the assay on Human betaherpesvirus 5; 60 µM with Human alphaherpesvirus 1; 32 µM in the assay on HFF; 50 µM in the assay with KB.

Consider `Nc1nc2cc(Cl)c(Cl)cc2n1Cc1ccc(Cl)c(Cl)c1`, for which the IC50 in the assay with CEM-SS was 30 µM; in assay [1] it was above 6 µM; with Human betaherpesvirus 5, 40 µM; in the assay with Human alphaherpesvirus 1, 50 µM; with HFF it was 32 µM; in the assay on KB, 35 µM.

On to `Cc1ccc(Cn2c(Cl)nc3cc(Cl)c(Cl)cc32)cc1`, for which the IC50 with CEM-SS was above 100 µM; in assay [1], 33 µM; in the assay on Human betaherpesvirus 5, above 100 µM; with Human alphaherpesvirus 1 it was above 100 µM; with HFF, 32 µM; in the assay with KB it was above 100 µM.

For `Nc1nc2cc(Cl)c(Cl)cc2n1Cc1ccc(C(F)(F)F)cc1`, the IC50 with CEM-SS came out at 20 µM; in assay [1], 1.8 µM; in the assay on Human betaherpesvirus 5 it was 32 µM; in the assay with HFF, 32 µM.

Consider `Clc1cc2nc(Br)n(CCc3ccccc3)c2cc1Cl`, for which the half-maximal inhibitory concentration (IC50) with Human betaherpesvirus 5, in the assay on Human alphaherpesvirus 1, with HFF and in the assay on KB was above 100 µM in each case.

With `COc1ccc(Cn2c(Br)nc3cc(Cl)c(Cl)cc32)cc1`, the IC50 in the assay with CEM-SS was 60 µM; in assay [1], 6 µM; in the assay on Human betaherpesvirus 5 it was above 100 µM; in the assay on Human alphaherpesvirus 1, above 100 µM; in the assay with HFF, above 100 µM; with KB it was 55 µM.

With `Clc1cc2nc(Cl)n(CCc3ccccc3)c2cc1Cl`, the concentration for half-maximal inhibition (IC50) in the assay with Human betaherpesvirus 5 and with HFF was above 100 µM each time.

Turning to `Clc1cccc(Cn2c(Cl)nc3cc(Cl)c(Cl)cc32)c1`, the IC50 in the assay with CEM-SS was above 100 µM; in assay [1], 100 µM; with Human betaherpesvirus 5, above 100 µM; with Human alphaherpesvirus 1, above 100 µM; in the assay on HFF, above 100 µM.

Turning to `Clc1cccc(Cn2c(Br)nc3cc(Cl)c(Cl)cc32)c1`, the IC50 is above 100 µM in the assay on CEM-SS; above 100 µM in assay [1]; above 100 µM with Human betaherpesvirus 5; 70 µM with Human alphaherpesvirus 1; above 100 µM in the assay with HFF; above 100 µM with KB.

For `COc1ccc(Cn2c(N)nc3cc(Cl)c(Cl)cc32)cc1`, the IC50 with CEM-SS was 27 µM; in assay [1], 12 µM; in the assay with Human betaherpesvirus 5, above 100 µM; in the assay on Human alphaherpesvirus 1, above 100 µM; in the assay with HFF, above 100 µM; in the assay on KB, 45 µM.

Take `Clc1cc2nc(Cl)n(Cc3ccccc3)c2cc1Cl`: the IC50 in the assay on Human betaherpesvirus 5, with Human alphaherpesvirus 1, in the assay with HFF and in the assay on KB was above 100 µM in each case.

With `Nc1nc2cc(Cl)c(Cl)cc2n1Cc1ccccc1`, the IC50 in the assay on Human betaherpesvirus 5 turned out to be 37 µM; with Human alphaherpesvirus 1, 152 µM; with HFF, 58 µM; with KB, 170 µM.

As for `Fc1ccc(Cn2c(Br)nc3cc(Cl)c(Cl)cc32)cc1`, the IC50 in the assay with CEM-SS is above 100 µM; in assay [1], 30 µM; in the assay with Human betaherpesvirus 5, above 100 µM; in the assay on HFF, above 100 µM.

Take `Cc1cccc(Cn2c(N)nc3cc(Cl)c(Cl)cc32)c1`: the IC50 was 48 µM in the assay with CEM-SS; 12 µM in assay [1]; above 100 µM with Human betaherpesvirus 5; 80 µM in the assay with Human alphaherpesvirus 1; above 100 µM in the assay with HFF; 65 µM in the assay with KB.

On to `Nc1nc2cc(Cl)c(Cl)cc2n1Cc1ccccc1Cl`, for which the IC50 with CEM-SS is 36 µM; in assay [1] it was 6 µM; in the assay with Human betaherpesvirus 5, 32 µM; in the assay with Human alphaherpesvirus 1 it was above 100 µM; in the assay with HFF it was 32 µM.

For `Cc1ccc(Cn2c(Br)nc3cc(Cl)c(Cl)cc32)cc1`, the IC50 (in the assay with CEM-SS; in assay [1]; with Human betaherpesvirus 5; in the assay on Human alphaherpesvirus 1; with HFF; in the assay with KB) was above 100 µM throughout.

As to `Clc1ccc(Cn2c(Br)nc3cc(Cl)c(Cl)cc32)cc1Cl`, the IC50 (in the assay with CEM-SS; in assay [1]; with Human betaherpesvirus 5; in the assay with Human alphaherpesvirus 1; in the assay on HFF; in the assay with KB) was above 100 µM in each case.

For the compound `COc1ccc(Cn2c(Cl)nc3cc(Cl)c(Cl)cc32)cc1`, the half-maximal inhibitory concentration (IC50) is above 100 µM with CEM-SS; 26 µM in assay [1]; above 100 µM in the assay with Human betaherpesvirus 5; above 100 µM in the assay on Human alphaherpesvirus 1; above 100 µM in the assay on HFF; above 100 µM in the assay on KB.

`FC(F)(F)c1ccc(Cn2c(Cl)nc3cc(Cl)c(Cl)cc32)cc1`: the IC50 (in the assay with CEM-SS; in assay [1]; with Human betaherpesvirus 5; in the assay on Human alphaherpesvirus 1; in the assay with HFF; in the assay on KB) was above 100 µM in each case.

On to `CC(C)Nc1nc2cc(Cl)c(Cl)cc2n1Cc1ccccc1`, for which the IC50 with Human betaherpesvirus 5 was 22 µM; in the assay with Human alphaherpesvirus 1, 50 µM; with HFF, 22 µM; in the assay with KB, 45 µM.
